m5-HT2A agonist: agonists of mouse serotonin 5-HT2A receptor (HTR2A) | P35363 | actives 0.66% (n = 360,000) | CHO-K1 mHTR2A beta-arrestin complementation, luminescence; percent of 30 µM serotonin response | activation, % at 7.6 µM;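 active means activation above a run cutoff, the mean activation of all tested compounds plus 3 SD, cut at about 14% in these data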
Target sequence (P35363 whole entry, looked up): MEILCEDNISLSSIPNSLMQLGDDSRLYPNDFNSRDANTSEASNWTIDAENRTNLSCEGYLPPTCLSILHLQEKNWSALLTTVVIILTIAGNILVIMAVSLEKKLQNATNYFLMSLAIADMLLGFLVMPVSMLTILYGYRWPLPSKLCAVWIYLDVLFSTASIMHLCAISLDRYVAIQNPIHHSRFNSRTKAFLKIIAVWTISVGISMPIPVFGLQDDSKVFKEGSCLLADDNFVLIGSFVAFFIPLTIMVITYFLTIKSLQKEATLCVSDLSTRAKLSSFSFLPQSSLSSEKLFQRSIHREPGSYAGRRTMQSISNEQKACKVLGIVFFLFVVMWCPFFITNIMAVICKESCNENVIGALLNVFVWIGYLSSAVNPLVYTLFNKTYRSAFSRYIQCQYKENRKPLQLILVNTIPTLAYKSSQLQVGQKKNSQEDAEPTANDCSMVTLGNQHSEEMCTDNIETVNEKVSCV
NTR1 ag: NTR1 (human) agonism | actives 0.17% (n = 330,000) | activation, % at 20 µM | AID 493036 | NTR1-U2OS beta-arrestin-GFP spot imaging, agonist mode | P30989;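 active means activation at or above 40% of the spot to cytoplasm intensity ratio, with at least 20 cells analyzed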
MC4R barr agon: activates human MC4R beta-arrestin recruitment | U2OS MC4R beta-arrestin complementation, luminescence; percent of melanotan II response, DMSO zero | actives 0.98% (n = 360,000) | activation, % at 8.9 µM;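 active means activation above a per-plate cutoff, the mean activation of sample wells on that plate plus 3 SD, cut at about 8% in these data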
MC4R antag cAMP: antagonists of human melanocortin 4 receptor (MC4R). P32245. AID 540295. actives 0.48% (n = 360,000). inhibition, % at 6.5 µM. MC4R-expressing cells, MTII-stimulated cAMP, LANCE TR-FRET;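 active means inhibition above its plate's cutoff, the mean of tested wells on that plate plus 3 SD, cut at about 29% in these data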
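system = U2OS cells with stable human MC4R expression | also added = Melanotan II challenge after compound preincubation | dosing = one concentration, 6.5 µM nominal | incubation = compound 30 min, challenge 1 h, detection 1 h | measured by = TR-FRET with Eu-cAMP and labeled anti-cAMP, 671 nm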
PREPL inh: inhibits the human prolyl oligopeptidase-like enzyme | Q4J6C6 | recombinant PREPL, fluorescence polarization activity-based probe | inhibition, % at 5.96 µM | actives 0.68% (n = 320,000); in the data active means inhibition above about 43%
Lipid droplet: modulators of hepatic lipid droplet formation. AID 1656. inhibition, % at 6.5 µM. AML12 mouse hepatocytes, oleate lipid droplets, BODIPY imaging. actives 0.4% (n = 240,000);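 active means lipid droplet intensity inhibited by at least 50%, with more than 500 cells counted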
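Technique: fluorescence imaging, 20x objective, two fields per well / Assay system: AML12 hepatocytes (mouse) / Measure: % inhibition of lipid droplet signal / Doses: 6.5 µM single-point dosing / Incubation: overnight exposure / Reagent: 100 µM oleic acid challenge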
cAMP nonselect: nonselective cAMP signaling inhibitor, MC4R antagonist counter-screen; shares compounds with MC4R antag cAMP; parental U2OS, forskolin cAMP, LANCE TR-FRET; inhibition, % at 6.5 µM; actives 26% (n = 1,600); AID 602193;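 active means mean inhibition over triplicates above the low-control well mean plus 3 SD, set per campaign, cut at about 13% in these data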;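 further: signal is single emission at 671 nm which falls as cellular cAMP rises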
MC4R antag conf: human MC4R cAMP antagonism confirmation. shares compounds with MC4R antag cAMP. inhibition, % at 6.5 µM. actives 27% (n = 1,600). MC4R-expressing cells, MTII-stimulated cAMP, TR-FRET; in the data active means inhibition above about 29%
Numbers stand for hits; – = inactive; · = no result given. Compounds with a hit are over-represented: about 2.7% of the library has one in this group of screens.

SMILES	m5-HT2A agonist	NTR1 ag	MC4R barr agon	MC4R antag cAMP	PREPL inh	Lipid droplet	cAMP nonselect	MC4R antag conf
Cc1c(Cl)cccc1N1C(=O)C(N2C(=O)c3cccc([N+](=O)[O-])c3C2=O)C1c1cccs1 (stereo unspecified)	–	–	–	35	–	·	–	–
Cc1cccc(C(=O)NCC(=O)OCC(=O)c2ccc(Br)s2)c1	–	–	–	44	–	·	33	70
CCOc1cc(C(=O)N(C)CC(=O)Nc2cccc3ccccc23)ccc1OC	–	–	–	–	–	·	·	·
CC(NC(=O)/C=C/c1cnc2ccccc2n1)C12CC3CC(CC(C3)C1)C2 (stereo unspecified)	–	–	–	–	–	–	·	·
N#C/C(=C(/O)Cc1ccccc1)P(=O)(c1ccccc1)c1ccccc1	–	–	–	–	–	–	·	·
CCOC(=O)Cn1nnnc1CN(Cc1cccs1)Cc1cc2cc(C)ccc2[nH]c1=O	–	–	–	31	–	–	–	–
Cc1csc(NC(=O)CCNC(=O)c2ccccc2Cl)n1	–	–	–	–	–	–	·	·
COc1ccccc1CNC(=O)CSc1nnc2c(n1)[nH]c1ccc(F)cc12	–	–	–	–	–	–	·	·
O=C(c1ccccc1)c1ccc2nc(N3CCN(C(=O)c4ccco4)CC3)c3nncn3c2c1	–	–	–	–	–	·	·	·
Cc1ccnc(N=Cc2c(O)ccc3oc4c(c23)CCCC4)c1	·	·	·	·	–	–	·	·
COc1cc(C2CC(=O)Oc3c2c(=O)n(C)c2ccccc32)cc(OC)c1OC (stereo unspecified)	–	–	–	38	–	–	–	–
COc1ccc(-n2cccc2/C=C/[N+](=O)[O-])cc1	–	–	–	–	–	–	·	·
CCCCOc1cccc(OCC(=O)Nc2nc3ccccc3[nH]2)c1	–	–	–	33	–	–	–	–
COc1cc(/C=N/Nc2nc(Nc3ccc(C)cc3)nc(-n3nc(C)cc3C)n2)cc(OC)c1OC	–	–	–	29	–	–	–	30
COc1ccc(C(=O)N(C)Cc2ccccn2)cc1OC1CCN(C(C)C)CC1	–	–	–	–	–	–	·	·
FC(F)Oc1ccc(-n2cc(-c3ccc(Cl)cc3)[n+]3c2CCCCC3)cc1	–	–	–	29	–	–	–	–
COc1ccccc1N(C(=O)c1cncc(Br)c1)c1nc(-c2ccc(C)cc2)cs1	–	–	–	–	–	–	·	·
Cc1ccc(-n2nc3c(=S)[nH]nc(C)c3c2C)cc1	–	–	–	146	–	–	90	147
Cc1c(Cl)c([N+](=O)[O-])nn1CC(=O)NCc1ccc(Cl)cc1	–	–	–	–	–	–	·	·
CS(=O)(=O)c1ccc(-c2sc3ccccc3c2C#CCCO)cc1	–	–	–	–	–	·	·	·
COc1cc(/C=C2\C(=N)N3N=C(C)SC3=NC2=O)cc(Cl)c1OCCOc1ccc(NC(C)=O)cc1	–	–	–	30	–	–	–	–
CC(C)C[C@H](NC(=O)c1nc[nH]c1C(=O)N1CCN(C(=O)OC(C)(C)C)CC1)C(=O)OCc1ccccc1	–	–	–	34	–	–	16	–
Cc1ccoc1C(=O)N1CCCC(CCC(=O)N2CCN(c3ccccn3)CC2)C1 (stereo unspecified)	–	–	–	31	–	–	–	–
C=C(C(=O)c1ccccc1)C(C)CC(=O)c1ccccc1 (stereo unspecified)	–	–	–	33	–	–	23	50
CCS(=O)(=O)NCC(c1cccnc1)N1CCN(c2ccccc2F)CC1 (stereo unspecified)	–	–	–	–	–	·	·	·
O=C1OCCC1Sc1nnnn1-c1ccc(Cl)cc1 (stereo unspecified)	–	–	–	38	–	–	22	39

Screening results (PubChem)
